Experimental data taken from ChEMBL document CHEMBL4190388, “Discovery and Optimization of Indolyl-Containing 4-Hydroxy-2-Pyridone Type II DNA Topoisomerase Inhibitors Active against Multidrug Resistant Gram-negative Bacteria” (J Med Chem, 2018).
≈ marks a conversion by molar mass, not a printed value.

What was measured:
Acinetobacter baumannii [1] = test: Antibacterial activity against fluoroquinolone resistant Acinetobacter baumannii isolate MMX2240 by CLSI M100-S17 protocol based method; type: functional
Escherichia coli [2] = test: Antibacterial activity against Escherichia coli infected in cyclophosphamide treated neutropenic CD1 mouse septicemia model assessed as mouse survival at 20 mg/kg, iv dosed at 1 hr post infection followed by redosing at 5 hrs post infection measured at 96 hrs post infection relative to control; type: functional
Method in brief: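 Female CD-1 mice were made neutropenic with cyclophosphamide ip, 150 mg/kg on day −4 and 100 mg/kg on day −1. […] Compound was given iv in 3% DMSO/saline at 1 and 5 h postinfection, n = 6 per group. Percent survival was scored at 96 h postinfection.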

Acinetobacter baumannii [3] = test: Antibacterial activity against beta-lactam resistant Acinetobacter baumannii by broth microdilution method; type: functional; settings: Acinetobacter baumannii
Method in brief: (§1)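 MICs were determined by CLSI broth methods, except that organisms were grown in brain–heart–infusion medium. The panel comprised wild-type and resistant E. coli and A. baumannii strains, including 12 strains whose details are given by reference.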

Acinetobacter baumannii [4] = test: Antibacterial activity against aminoglycoside resistant Acinetobacter baumannii by broth microdilution method; type: functional; settings: Acinetobacter baumannii; method in brief: as §1
Acinetobacter baumannii [5] = test: Antibacterial activity against quinolone resistant Acinetobacter baumannii by broth microdilution method; type: functional; settings: Acinetobacter baumannii; method in brief: as §1
Escherichia coli [6] = test: Antibacterial activity against beta-lactam resistant Escherichia coli by broth microdilution method; type: functional; settings: Escherichia coli; for MIC: read-out: MIC; method in brief: as §1
Escherichia coli [7] = test: Antibacterial activity against aminoglycoside resistant Escherichia coli by broth microdilution method; type: functional; settings: Escherichia coli; for MIC: read-out: MIC; method in brief: as §1
Acinetobacter baumannii [8] = test: Antibacterial activity against carbapenem resistant Acinetobacter baumannii by broth microdilution method; type: functional; settings: Acinetobacter baumannii; method in brief: as §1
Escherichia coli [9] = test: Antibacterial activity against wild type Escherichia coli by broth microdilution method; type: functional; method in brief: as §1
Acinetobacter baumannii [10] = test: Antibacterial activity against wild type Acinetobacter baumannii ATCC BAA-747 by CLSI M100-S17 protocol based method; type: functional
Klebsiella pneumoniae = test: Antibacterial activity against wild type Klebsiella pneumoniae ATCC 35657 by CLSI M100-S17 protocol based method; type: functional
Escherichia coli [11] = test: Antibacterial activity against wild type Escherichia coli ATCC 25922 in presence of HSA by CLSI M100-S17 protocol based method; type: functional
Escherichia coli [12] = test: Antibacterial activity against fluoroquinolone resistant Escherichia coli SKM18 by CLSI M100-S17 protocol based method; type: functional
Escherichia coli [13] = test: Antibacterial activity against wild type Escherichia coli ATCC 25922 by CLSI M100-S17 protocol based method; type: functional
Acinetobacter baumannii [14] = test: Antibacterial activity against multidrug resistant Acinetobacter baumannii by broth microdilution method; type: functional; settings: Acinetobacter baumannii; method in brief: as §1
[15] = Oral bioavailability in CD1 mouse plasma by LC-MS/MS analysis; type: ADME, organism-based
Mus musculus [16] = test: Volume of distribution at steady state in CD1 mouse plasma at 10 mg/kg, iv by LC-MS/MS analysis; type: ADME, organism-based; settings: in vivo
Escherichia coli [17] = test: Antibacterial activity against multidrug resistant Escherichia coli by broth microdilution method; type: functional; settings: Escherichia coli; for MIC: read-out: MIC; method in brief: as §1
Escherichia coli [18] = test: Antibacterial activity against quinolone resistance Escherichia coli isolate ELZ4251 harboring gyrA/parC mutant by CLSI M100-S17 protocol based method; type: functional
Acinetobacter baumannii [19] = test: Antibacterial activity against wild type Acinetobacter baumannii by broth microdilution method; type: functional; method in brief: as §1
Mus musculus [20] = test: Terminal half life in CD1 mouse plasma at 10 mg/kg, iv by LC-MS/MS analysis; type: ADME, organism-based; settings: in vivo
Mus musculus [21] = test: AUC (0 to 24 hrs) in CD1 mouse plasma at 10 mg/kg, iv by LC-MS/MS analysis; type: ADME, organism-based; parameters: time < 24 hr, dose 10 mg/kg, route intravenous; settings: in vivo
Method in brief: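 CD-1 mice given a single 10 mg/kg iv dose (n = 3), in either 10% DMSO plus 1% Tween 80 in pH 8.0 phosphate buffer or 20% (2-hydroxypropyl)-β-cyclodextrin in pH 4.0 citrate buffer; plasma exposure measured.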

[22] = Fraction unbound in mouse plasma at 1 uM by equilibrium dialysis method; type: ADME, cell-free
Escherichia coli [23] = test: Selectivity ratio of MIC for wild type Escherichia coli ATCC 25922 in presence of HSA to MIC for wild type Escherichia coli ATCC 25922; type: functional
Escherichia coli [24] = test: Antibacterial activity against quinolone resistant Escherichia coli by broth microdilution method; type: functional; settings: Escherichia coli; for MIC: read-out: MIC; method in brief: as §1
[25] = Inhibition of His tagged Escherichia coli ATCC 25922 DNA gyrase A expressed in Escherichia coli BL21 (DE3) pLysS cells assessed as reduction in enzyme-mediated supercoiling of relaxed plasmid DNA pNO1 after 30 mins in presence of biotinylated TFO1 by fluorescence assay
Acinetobacter baumannii [26] = test: Bactericidal activity against wild type Acinetobacter baumannii ATCC BAA-747 assessed as reduction of bacterial load after 24 hrs by time kill assay; type: functional, organism-based
Escherichia coli [27] = test: Bactericidal activity against wild type Escherichia coli ATCC 25922 assessed as reduction of bacterial load after 24 hrs by time kill assay; type: functional, organism-based

Cn1c(CNC2(C)CCC2)cc2cc3c(cc21)OCCc1c-3[nH]c(=O)c(C(=O)O)c1O
MIC (Acinetobacter baumannii [1]): 0.5 mg/L (≈ 1.18 µM) | survival at 20 mg/kg (Escherichia coli [2]): 67% | MIC50 (Acinetobacter baumannii [3]): 1 mg/L (≈ 2.36 µM) | MIC90 (Acinetobacter baumannii [3]): 8 mg/L (≈ 18.9 µM) | MIC50 (Acinetobacter baumannii [4]): 1 mg/L (≈ 2.36 µM) | MIC90 (Acinetobacter baumannii [4]): 8 mg/L (≈ 18.9 µM) | MIC50 (Acinetobacter baumannii [5]): 1 mg/L (≈ 2.36 µM) | MIC90 (Acinetobacter baumannii [5]): 8 mg/L (≈ 18.9 µM) | MIC50 (Escherichia coli [6]): 0.5 mg/L (≈ 1.18 µM) | MIC90 (Escherichia coli [6]): 1 mg/L (≈ 2.36 µM) | MIC (Escherichia coli [6]): 0.12 to 1 mg/L (≈ 0.283 to 2.36 µM) | MIC50 (Escherichia coli [7]): 0.5 mg/L (≈ 1.18 µM) | MIC90 (Escherichia coli [7]): 1 mg/L (≈ 2.36 µM) | MIC (Escherichia coli [7]): 0.12 to 1 mg/L (≈ 0.283 to 2.36 µM) | MIC50 (Acinetobacter baumannii [8]): 1 mg/L (≈ 2.36 µM) | MIC90 (Acinetobacter baumannii [8]): 8 mg/L (≈ 18.9 µM) | MIC50 (Escherichia coli [9]): 0.5 mg/L (≈ 1.18 µM) | MIC90 (Escherichia coli [9]): 1 mg/L (≈ 2.36 µM) | MIC (Acinetobacter baumannii [10]): 0.5 mg/L (≈ 1.18 µM) | MIC (Klebsiella pneumoniae): 1 mg/L (≈ 2.36 µM) | MIC (Escherichia coli [11]): 3.9 mg/L | MIC (Escherichia coli [12]): 0.5 mg/L (≈ 1.18 µM) | MIC (Escherichia coli [13]): 1 mg/L (≈ 2.36 µM) | MIC50 (Acinetobacter baumannii [14]): 1 mg/L (≈ 2.36 µM) | MIC90 (Acinetobacter baumannii [14]): 8 mg/L (≈ 18.9 µM) | bioavailability [15]: 50% | Vdss (Mus musculus [16]): 13 L/kg | MIC50 (Escherichia coli [17]): 0.5 mg/L (≈ 1.18 µM) | MIC90 (Escherichia coli [17]): 1 mg/L (≈ 2.36 µM) | MIC (Escherichia coli [17]): 0.12 to 1 mg/L (≈ 0.283 to 2.36 µM) | MIC (Escherichia coli [18]): 0.78 mg/L (≈ 1.84 µM) | MIC50 (Acinetobacter baumannii [19]): 1 mg/L (≈ 2.36 µM) | MIC90 (Acinetobacter baumannii [19]): 8 mg/L (≈ 18.9 µM) | beta t1/2 (Mus musculus [20]): 3.3 h | AUC (Mus musculus [21]): 4.42 µg·h/mL | Fu [22]: 0.15 | Ratio (Escherichia coli [23]): 2 - 4 | MIC50 (Escherichia coli [24]): 0.5 mg/L (≈ 1.18 µM) | MIC90 (Escherichia coli [24]): 1 mg/L (≈ 2.36 µM) | MIC (Escherichia coli [24]): 0.12 to 1 mg/L (≈ 0.283 to 2.36 µM)

O=C(O)c1cn(C2CC2)c2cc(N3CCNCC3)c(F)cc2c1=O [CIPROFLOXACIN]
IC50 [25]: 0.19 µM | Activity (Acinetobacter baumannii [26]): Dose-dependent effect | Activity (Escherichia coli [27]): Dose-dependent effect

CC(C)NCc1cc2cc3c(cc2n1C)CCCc1c-3[nH]c(=O)c(C(=O)O)c1O
MIC (Acinetobacter baumannii [1]): 0.78 mg/L (≈ 1.97 µM) | survival at 20 mg/kg (Escherichia coli [2]): 83% | MIC50 (Acinetobacter baumannii [3]): 2 mg/L (≈ 5.06 µM) | MIC90 (Acinetobacter baumannii [3]): 16 mg/L (≈ 40.5 µM) | MIC (Acinetobacter baumannii [3]; read-out: MIC): 0.25 to 32 mg/L (≈ 0.632 to 80.9 µM) | MIC50 (Acinetobacter baumannii [4]): 2 mg/L (≈ 5.06 µM) | MIC90 (Acinetobacter baumannii [4]): 16 mg/L (≈ 40.5 µM) | MIC (Acinetobacter baumannii [4]; read-out: MIC): 0.25 to 32 mg/L (≈ 0.632 to 80.9 µM) | MIC50 (Acinetobacter baumannii [5]): 2 mg/L (≈ 5.06 µM) | MIC90 (Acinetobacter baumannii [5]): 16 mg/L (≈ 40.5 µM) | MIC (Acinetobacter baumannii [5]; read-out: MIC): 0.25 to 32 mg/L (≈ 0.632 to 80.9 µM) | MIC50 (Escherichia coli [6]): 0.5 mg/L (≈ 1.26 µM) | MIC90 (Escherichia coli [6]): 1 mg/L (≈ 2.53 µM) | MIC (Escherichia coli [6]): 0.25 to 1 mg/L (≈ 0.632 to 2.53 µM) | MIC50 (Escherichia coli [7]): 0.5 mg/L (≈ 1.26 µM) | MIC90 (Escherichia coli [7]): 1 mg/L (≈ 2.53 µM) | MIC (Escherichia coli [7]): 0.25 to 1 mg/L (≈ 0.632 to 2.53 µM) | MIC50 (Acinetobacter baumannii [8]): 2 mg/L (≈ 5.06 µM) | MIC90 (Acinetobacter baumannii [8]): 16 mg/L (≈ 40.5 µM) | MIC (Acinetobacter baumannii [8]; read-out: MIC): 0.25 to 32 mg/L (≈ 0.632 to 80.9 µM) | MIC50 (Escherichia coli [9]): 0.5 mg/L (≈ 1.26 µM) | MIC90 (Escherichia coli [9]): 1 mg/L (≈ 2.53 µM) | MIC (Acinetobacter baumannii [10]): 0.78 mg/L (≈ 1.97 µM) | MIC (Klebsiella pneumoniae): 0.78 mg/L (≈ 1.97 µM) | MIC (Escherichia coli [11]): 3.1 mg/L | MIC (Escherichia coli [12]): 0.39 mg/L (≈ 0.986 µM) | MIC (Escherichia coli [13]): 0.78 mg/L (≈ 1.97 µM) | MIC50 (Acinetobacter baumannii [14]): 2 mg/L (≈ 5.06 µM) | MIC90 (Acinetobacter baumannii [14]): 16 mg/L (≈ 40.5 µM) | MIC (Acinetobacter baumannii [14]; read-out: MIC): 0.25 to 32 mg/L (≈ 0.632 to 80.9 µM) | bioavailability [15]: 44% | Vdss (Mus musculus [16]): 69 L/kg | MIC50 (Escherichia coli [17]): 0.5 mg/L (≈ 1.26 µM) | MIC90 (Escherichia coli [17]): 1 mg/L (≈ 2.53 µM) | MIC (Escherichia coli [17]): 0.25 to 1 mg/L (≈ 0.632 to 2.53 µM) | MIC (Escherichia coli [18]): 1.6 mg/L (≈ 4.05 µM) | MIC50 (Acinetobacter baumannii [19]): 2 mg/L (≈ 5.06 µM) | MIC90 (Acinetobacter baumannii [19]): 16 mg/L (≈ 40.5 µM) | beta t1/2 (Mus musculus [20]): 11 h | AUC (Mus musculus [21]): 1.81 µg·h/mL | Fu [22]: 0.16 | Ratio (Escherichia coli [23]): 4 - 16 | MIC50 (Escherichia coli [24]): 0.5 mg/L (≈ 1.26 µM) | MIC90 (Escherichia coli [24]): 1 mg/L (≈ 2.53 µM) | MIC (Escherichia coli [24]): 0.25 to 1 mg/L (≈ 0.632 to 2.53 µM)
